{"source": "ChEMBL document CHEMBL1127821", "about": "(J Med Chem, 1994)", "key": {"[1]": {"biological_target": "Sodium-dependent serotonin transporter (Rattus norvegicus, UniProt P31652)", "sequence (P31652 whole entry)": "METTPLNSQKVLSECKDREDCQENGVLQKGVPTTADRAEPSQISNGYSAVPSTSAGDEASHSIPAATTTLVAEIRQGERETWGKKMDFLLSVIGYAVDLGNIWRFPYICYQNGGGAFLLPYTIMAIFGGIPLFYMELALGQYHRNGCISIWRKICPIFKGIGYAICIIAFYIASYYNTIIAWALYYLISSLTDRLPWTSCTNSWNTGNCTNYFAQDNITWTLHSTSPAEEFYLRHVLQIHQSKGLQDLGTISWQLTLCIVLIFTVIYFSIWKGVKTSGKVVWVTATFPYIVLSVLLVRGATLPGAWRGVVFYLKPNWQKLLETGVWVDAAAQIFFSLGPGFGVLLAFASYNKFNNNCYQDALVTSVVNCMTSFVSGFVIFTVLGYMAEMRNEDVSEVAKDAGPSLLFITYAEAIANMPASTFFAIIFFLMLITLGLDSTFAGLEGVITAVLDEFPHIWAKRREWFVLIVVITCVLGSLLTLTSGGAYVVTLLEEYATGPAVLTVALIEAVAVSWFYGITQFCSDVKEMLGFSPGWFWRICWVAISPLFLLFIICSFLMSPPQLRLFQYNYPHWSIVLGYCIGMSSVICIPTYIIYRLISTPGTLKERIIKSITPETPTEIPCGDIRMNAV", "assay": "Inhibition of [3H]paroxetine binding to serotonin transport sites in rat frontal cortex membranes.", "assay_type": "cell membranes, Membrane", "procedure,_shortened": "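Frontal cortex from male Sprague-Dawley rats, homogenized in 50 mM Tris-HCl/120 mM NaCl/5 mM KCl pH 7.4 and washed twice at 48000g. […] Filtered on GF/B presoaked in 0.05% polyethyleneimine. Nonspecific binding with 10 μM fluoxetine.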"}, "[2]": {"biological_target": "T1, Sodium-dependent dopamine transporter (Rattus norvegicus, UniProt P23977)", "T1 sequence (P23977 whole entry)": "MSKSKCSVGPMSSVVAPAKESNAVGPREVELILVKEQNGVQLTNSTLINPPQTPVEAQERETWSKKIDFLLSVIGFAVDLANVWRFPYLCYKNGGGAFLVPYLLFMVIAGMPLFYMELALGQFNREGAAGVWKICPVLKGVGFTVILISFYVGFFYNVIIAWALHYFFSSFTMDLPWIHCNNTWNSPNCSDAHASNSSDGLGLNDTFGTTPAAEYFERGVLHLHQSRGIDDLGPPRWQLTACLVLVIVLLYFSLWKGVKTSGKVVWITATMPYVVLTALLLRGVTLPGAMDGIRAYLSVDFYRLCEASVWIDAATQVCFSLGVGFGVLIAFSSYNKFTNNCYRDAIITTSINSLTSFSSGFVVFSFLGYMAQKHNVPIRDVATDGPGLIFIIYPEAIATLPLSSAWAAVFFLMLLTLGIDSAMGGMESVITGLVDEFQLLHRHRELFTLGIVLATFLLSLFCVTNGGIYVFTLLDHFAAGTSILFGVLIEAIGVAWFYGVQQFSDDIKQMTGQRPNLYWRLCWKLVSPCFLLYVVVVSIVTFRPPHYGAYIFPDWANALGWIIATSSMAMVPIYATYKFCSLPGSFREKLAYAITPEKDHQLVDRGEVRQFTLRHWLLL", "assay": "Inhibition of [125I]RTI-55 binding to dopamine transport sites in rat striatal membranes.", "assay_type": "cell membranes, Membrane"}, "[3]": {"biological_target": "T1, Sodium-dependent dopamine transporter", "assay": "The potency of the [125I]RTI-55 for Dopamine transporter site"}}, "data": [{"smiles": "CCC(=O)C1C(c2ccc(C(C)(C)C)cc2)CC2CCC1N2C", "note": "(stereo unspecified)", "values": [{"measurement": "Ki", "setting": "[1]", "result": 1770, "unit": "nM"}, {"measurement": "IC50", "setting": "[2]", "result": 2120, "unit": "nM"}]}, {"smiles": "CCC(=O)C1C(c2ccc(-c3ccccc3)cc2)CC2CCC1N2C", "note": "(stereo unspecified)", "values": [{"measurement": "Ki", "setting": "[1]", "result": 4.31, "unit": "nM"}, {"measurement": "IC50", "setting": "[2]", "result": 2.29, "unit": "nM"}]}, {"smiles": "CC(=O)C1C(c2ccc(F)cc2)CC2CCC1N2C", "note": "(stereo unspecified)", "values": [{"measurement": "Ki", "setting": "[1]", "result": 857, "unit": "nM"}, {"measurement": "IC50", "setting": "[2]", "result": 70.8, "unit": "nM"}]}, {"smiles": "CC(=O)C1C(c2ccc3ccccc3c2)CC2CCC1N2C", "note": "(stereo unspecified)", "values": [{"measurement": "Ki", "setting": "[1]", "result": 1.06, "unit": "nM"}, {"measurement": "IC50", "setting": "[2]", "result": 0.28, "unit": "nM"}]}, {"smiles": "CC(=O)C1C(c2ccc(C)cc2)CC2CCC1N2C", "note": "(stereo unspecified)", "values": [{"measurement": "Ki", "setting": "[1]", "result": 122, "unit": "nM"}, {"measurement": "IC50", "setting": "[2]", "result": 9.8, "unit": "nM"}]}, {"smiles": "CCC(=O)C1C(c2ccc(F)cc2)CC2CCC1N2C", "note": "(stereo unspecified)", "values": [{"measurement": "Ki", "setting": "[1]", "result": 630, "unit": "nM"}, {"measurement": "IC50", "setting": "[2]", "result": 15.3, "unit": "nM"}]}, {"smiles": "CC(=O)C1C(c2cccc3ccccc23)CC2CCC1N2C", "note": "(stereo unspecified)", "values": [{"measurement": "Ki", "setting": "[1]", "result": 25.6, "unit": "nM"}]}, {"smiles": "CCOC(=O)C1C(c2ccc(I)cc2)CC2CCC1N2C", "note": "(stereo unspecified)", "values": [{"measurement": "Kd", "setting": "[3]", "result": 1, "unit": "nM"}]}, {"smiles": "CCC(=O)C1C(c2ccccc2)CC2CCC1N2C", "note": "(stereo unspecified)", "values": [{"measurement": "Ki", "setting": "[1]", "result": 1010, "unit": "nM"}]}, {"smiles": "CCc1ccc(C2CC3CCC(C2C(C)=O)N3C)cc1", "note": "(stereo unspecified)", "values": [{"measurement": "Ki", "setting": "[1]", "result": 78.2, "unit": "nM"}, {"measurement": "IC50", "setting": "[2]", "result": 152, "unit": "nM"}]}, {"smiles": "CCC(=O)C1C(c2ccccc2C)CC2CCC1N2C", "note": "(stereo unspecified)", "values": [{"measurement": "Ki", "setting": "[1]", "result": "> 10000", "unit": "nM"}, {"measurement": "IC50", "setting": "[2]", "result": 1290, "unit": "nM"}]}, {"smiles": "CCC(=O)C1C(c2ccc(C(C)C)cc2)CC2CCC1N2C", "note": "(stereo unspecified)", "values": [{"measurement": "Ki", "setting": "[1]", "result": 35.8, "unit": "nM"}, {"measurement": "IC50", "setting": "[2]", "result": 436, "unit": "nM"}]}, {"smiles": "CCC(=O)C1C(c2cccc3ccccc23)CC2CCC1N2C", "note": "(stereo unspecified)", "values": [{"measurement": "Ki", "setting": "[1]", "result": 20.9, "unit": "nM"}, {"measurement": "IC50", "setting": "[2]", "result": 5.34, "unit": "nM"}]}, {"smiles": "CCC(=O)C1C(C2CCCCC2)CC2CCC1N2C", "note": "(stereo unspecified)", "values": [{"measurement": "Ki", "setting": "[1]", "result": "> 10000", "unit": "nM"}, {"measurement": "IC50", "setting": "[2]", "result": 4610, "unit": "nM"}]}, {"smiles": "CCC(=O)C1C(CC)CC2CCC1N2C", "note": "(stereo unspecified)", "values": [{"measurement": "Ki", "setting": "[1]", "result": "> 10000", "unit": "nM"}, {"measurement": "IC50", "setting": "[2]", "result": "> 50000", "unit": "nM"}]}, {"smiles": "CC(=O)C1C(c2ccccc2)CC2CCC1N2C", "note": "(stereo unspecified)", "values": [{"measurement": "Ki", "setting": "[1]", "result": 1360, "unit": "nM"}, {"measurement": "IC50", "setting": "[2]", "result": 114, "unit": "nM"}]}, {"smiles": "CCC(=O)C1C(c2ccc(C)cc2)CC2CCC1N2C", "note": "(single isomer, unassigned; (+))", "values": [{"measurement": "Ki", "setting": "[1]", "result": 74, "unit": "nM"}, {"measurement": "IC50", "setting": "[2]", "result": 4.21, "unit": "nM"}]}, {"smiles": "CCC(=O)C1C(c2ccc(C)cc2)CC2CCC1N2C", "note": "(single isomer, unassigned; (-))", "values": [{"measurement": "Ki", "setting": "[1]", "result": "> 10000", "unit": "nM"}, {"measurement": "IC50", "setting": "[2]", "result": 1340, "unit": "nM"}]}, {"smiles": "CCC(=O)C1C(c2ccc3ccccc3c2)CC2CCC1N2C", "note": "(single isomer, unassigned; (-))", "values": [{"measurement": "Ki", "setting": "[1]", "result": 484, "unit": "nM"}, {"measurement": "IC50", "setting": "[2]", "result": 113, "unit": "nM"}]}, {"smiles": "CCC(=O)C1C(c2ccc(C)cc2)CC2CCC1N2C", "note": "(stereo in doubt; 12a)", "values": [{"measurement": "Ki", "setting": "[1]", "result": 131, "unit": "nM"}, {"measurement": "IC50", "setting": "[2]", "result": 8.2, "unit": "nM"}]}, {"smiles": "CCC(=O)C1C(c2ccc3ccccc3c2)CC2CCC1N2C", "note": "(stereo in doubt; 21a)", "values": [{"measurement": "Ki", "setting": "[1]", "result": 0.394, "unit": "nM"}, {"measurement": "IC50", "setting": "[2]", "result": 0.115, "unit": "nM"}]}, {"smiles": "CCC(=O)C1C(c2ccc3ccccc3c2)CC2CCC1N2C", "note": "(stereo in doubt; (+)-21a)", "values": [{"measurement": "Ki", "setting": "[1]", "result": 0.121, "unit": "nM"}, {"measurement": "IC50", "setting": "[2]", "result": 0.043, "unit": "nM"}]}]}
